Assay results as given in ChEMBL document CHEMBL1149790, “Synthesis of some novel thiourea derivatives obtained from 5-[(4-aminophenoxy)methyl]-4-alkyl/aryl-2,4-dihydro-3H-1,2,4-triazole-3-thiones and evaluation as antiviral/anti-HIV and anti-tuberculosis agents” (Eur J Med Chem, 2008).
≈ marks a conversion by molar mass, not a printed value. Calls of active or inactive are those of the source. The rule behind the calls is not given here.

Columns and labels:
[1] = test system: Human immunodeficiency virus 1; assay: Antiviral activity against HIV1 3B in human MT4 cells assessed as protection against virus-induced cytopathogenicity by MTT assay; format: functional, organism-based; parameters: Activity: concentration or dose not given beside the values; details: for IC50: Human immunodeficiency virus 1, 3B, MT4
Method in brief: (§1)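 MT-4 cells at 6 × 10⁵ cells/ml infected with HIV-1 IIIB or HIV-2 ROD at 100–300 CCID50; compounds in serial five-fold dilutions, triplicate mock- and virus-infected wells. MTT viability read at 540 and 690 nm after 5 days, median OD of three wells; EC50 = 50% protection from viral cytopathic effect.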

[2] = test system: Human immunodeficiency virus 2; assay: Antiviral activity against HIV2 ROD in human MT4 cells assessed as protection against virus-induced cytopathogenicity by MTT assay; format: functional, organism-based; parameters: Activity: concentration or dose not given beside the values; details: for IC50: Human immunodeficiency virus 2, ROD, MT4; method in brief: as §1
[3] = Cytotoxicity against human MT4 cells by MTT assay; format: cell-based
Method in brief: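 Mock-infected MT-4 cells (6 × 10⁵ cells/ml) with serial five-fold compound dilutions in triplicate; MTT reduction read at 540 and 690 nm after 5 days, median OD of three wells; CC50 = concentration reducing OD540 of mock-infected control by 50%.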

[4] = Cytotoxicity against human HeLa cells; format: cell-based
Method in brief: (§2)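 Uninfected cell cultures exposed to test compounds alongside antiviral assays; minimum cytotoxic concentration (MCC) = concentration causing a microscopically detectable alteration of cell morphology.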

[5] = test system: Vesicular stomatitis virus; assay: Antiviral activity against vesicular stomatitis virus in human HeLa cells assessed as inhibition of virus-induced cytopathogenicity; format: functional
Method in brief: (§3)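 Confluent cell monolayers (E6SM, HEL, HeLa or Vero, per line) inoculated with 100 CCID50 virus; 1 h adsorption, residual virus removed, then incubated with compound at 400, 200, 100 … µg/ml. Cytopathicity scored once complete in untreated virus controls; MIC = concentration inhibiting virus-induced cytopathicity.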

Coxsackievirus B4 [6] = assay: Antiviral activity against Coxsackie virus B4 in human HeLa cells assessed as inhibition of virus-induced cytopathogenicity; format: functional; details: Enterovirus B; method in brief: as §3
[7] = test system: Respiratory syncytial virus; assay: Antiviral activity against respiratory syncytial virus in human HeLa cells assessed as inhibition of virus-induced cytopathogenicity; format: functional; method in brief: as §3
[8] = Cytotoxicity against human E6SM cells; format: cell-based; details: E6SM cells; method in brief: as §2
[9] = Cytotoxicity against human HEL cells assessed as alteration of cell morphology; format: cell-based; method in brief: as §2
Human alphaherpesvirus 1 [10] = assay: Antiviral activity against HSV1 KOS in human E6SM cells assessed as reduction of virus-induced cytopathogenicity; format: functional; details: Human alphaherpesvirus 1, KOS; method in brief: as §3
Human alphaherpesvirus 1 [11] = assay: Antiviral activity against HSV1 KOS in human HEL cells assessed as reduction of virus-induced cytopathogenicity; format: functional; details: Human alphaherpesvirus 1, KOS; method in brief: as §3
Human alphaherpesvirus 2 [12] = assay: Antiviral activity against HSV2 G in human E6SM cells assessed as reduction of virus-induced cytopathogenicity; format: functional; details: Human alphaherpesvirus 2, G; method in brief: as §3
Human alphaherpesvirus 2 [13] = assay: Antiviral activity against HSV2 G in human HEL cells assessed as reduction of virus-induced cytopathogenicity; format: functional; details: Human alphaherpesvirus 2, G; method in brief: as §3
[14] = test system: Vesicular stomatitis virus; assay: Antiviral activity against in Vesicular stomatitis virus in human E6SM cells assessed as reduction of virus-induced cytopathogenicity; format: functional; method in brief: as §3
[15] = test system: Vesicular stomatitis virus; assay: Antiviral activity against in Vesicular stomatitis virus in human HEL cells assessed as reduction of virus-induced cytopathogenicity; format: functional; method in brief: as §3
Human alphaherpesvirus 1 [16] = assay: Antiviral activity against thymidine kinase deficient and acyclovir resistant HSV1 KOS in human E6SM cells assessed as reduction of virus-induced cytopathogenicity; format: functional; details: Human alphaherpesvirus 1, KOS; method in brief: as §3
Human alphaherpesvirus 1 [17] = assay: Antiviral activity against thymidine kinase deficient and acyclovir resistant HSV1 KOS in human HEL cells assessed as reduction of virus-induced cytopathogenicity; format: functional; details: Human alphaherpesvirus 1, KOS; method in brief: as §3
Vero = assay: Cytotoxicity against african green monkey Vero cells; format: cell-based; details: chlorocebus sabaeus; method in brief: as §2
Coxsackievirus B4 [18] = assay: Antiviral activity against Coxsackie virus B4 in african green monkey Vero cells assessed as reduction of virus-induced cytopathogenicity; format: functional; details: Enterovirus B; method in brief: as §3
Punta Toro virus = assay: Antiviral activity against Punta Toro virus in african green monkey Vero cells assessed as reduction of virus-induced cytopathogenicity; format: functional; method in brief: as §3
Human betaherpesvirus 5 [19] = assay: Antiviral activity against human cytomegalovirus AD169 infected HEL cells assessed as reduction in virus plaque formation; format: functional, organism-based; details: Human betaherpesvirus 5, AD169, HEL
Human betaherpesvirus 5 [20] = assay: Antiviral activity against human cytomegalovirus Davis infected HEL cells assessed as reduction in virus plaque formation; format: functional, organism-based; details: Human betaherpesvirus 5, Davis
Human alphaherpesvirus 3 [21] = assay: Antiviral activity against TK+ VZV OKA infected HEL cells assessed as reduction in virus plaque formation; format: functional, organism-based; details: Human alphaherpesvirus 3, OKA
Human alphaherpesvirus 3 [22] = assay: Antiviral activity against TK- VZV 07/1 infected HEL cells assessed as reduction in virus plaque formation; format: functional, organism-based; details: Human alphaherpesvirus 3, 07/1, HEL
[23] = test system: Mycobacterium tuberculosis; assay: Antitubercular activity against Mycobacterium tuberculosis H37Rv at 6.25 ug/ml by MABA assay; format: functional
Human respirovirus 3 = assay: Antiviral activity against Parainfluenza 3 virus in african green monkey Vero cells assessed as reduction of virus-induced cytopathogenicity; format: functional; method in brief: as §3
[24] = test system: Mammalian orthoreovirus 1; assay: Antiviral activity against Reo virus 1 in african green monkey Vero cells assessed as reduction of virus-induced cytopathogenicity; format: functional; method in brief: as §3
Sindbis virus = assay: Antiviral activity against Sindbis virus in african green monkey Vero cells assessed as reduction of virus-induced cytopathogenicity; format: functional; method in brief: as §3
[25] = Cytotoxicity against human HEL cells assessed as reduction of cell growth; format: cell-based
Method in brief: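 HEL cells; CC50 = compound concentration reducing cell growth by 50%.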

CCn1c(COc2ccc(NC(=S)Nc3ccccc3)cc2)n[nH]c1=S
Activity [1]: 26.5% | IC50 [1]: > 27.2 µg/mL | Activity [2]: 25.5% | IC50 [2]: > 31.4 µg/mL | CC50 [3]: 31.9 µg/mL (≈ 82.8 µM) | MCC [4]: 400 µg/mL | MIC [5]: 80 µg/mL (≈ 208 µM) | MIC (Coxsackievirus B4 [6]): > 80 µg/mL | MIC [7]: > 80 µg/mL | MCC [8]: 400 µg/mL | MCC [9]: 400 µg/mL | MIC (Human alphaherpesvirus 1 [10]): > 80 µg/mL | MIC (Human alphaherpesvirus 1 [11]): > 80 µg/mL | MIC (Human alphaherpesvirus 2 [12]): > 80 µg/mL | MIC (Human alphaherpesvirus 2 [13]): > 80 µg/mL | MIC [14]: > 80 µg/mL | MIC [15]: > 80 µg/mL | MIC (Human alphaherpesvirus 1 [16]): > 80 µg/mL | MIC (Human alphaherpesvirus 1 [17]): > 80 µg/mL | Activity (Vero): >= 80 ug ml-1 | MIC (Coxsackievirus B4 [18]): 48 µg/mL (≈ 125 µM) | MIC (Punta Toro virus): > 80 µg/mL | EC50 (Human betaherpesvirus 5 [19]): 41 µg/mL (≈ 106 µM) | EC50 (Human betaherpesvirus 5 [20]): 37 µg/mL (≈ 96 µM) | EC50 (Human alphaherpesvirus 3 [21]): 29 µg/mL (≈ 75.2 µM) | EC50 (Human alphaherpesvirus 3 [22]): 34 µg/mL (≈ 88.2 µM) | inhibition at 6.25 µg/mL [23]: 76% | MIC (Human respirovirus 3): > 80 µg/mL | MIC [24]: > 80 µg/mL | MIC (Sindbis virus): > 80 µg/mL | CC50 [25]: > 50 µg/mL

CCn1c(COc2ccc(NC(=S)NC)cc2)n[nH]c1=S
Activity [1]: 1.5% | IC50 [1]: > 68.1 µg/mL | Activity [2]: 2% | IC50 [2]: > 77.9 µg/mL | CC50 [3]: 76.8 µg/mL (≈ 237 µM) | MCC [4]: 400 µg/mL | MIC [5]: > 80 µg/mL | MIC (Coxsackievirus B4 [6]): > 80 µg/mL | MIC [7]: > 80 µg/mL | MCC [8]: > 400 µg/mL | MCC [9]: > 400 µg/mL | MIC (Human alphaherpesvirus 1 [10]): > 400 µg/mL | MIC (Human alphaherpesvirus 1 [11]): > 400 µg/mL | MIC (Human alphaherpesvirus 2 [12]): > 400 µg/mL | MIC (Human alphaherpesvirus 2 [13]): > 400 µg/mL | MIC [14]: > 400 µg/mL | MIC [15]: > 400 µg/mL | MIC (Human alphaherpesvirus 1 [16]): > 400 µg/mL | MIC (Human alphaherpesvirus 1 [17]): > 400 µg/mL | Activity (Vero): 400 µg/mL | MIC (Coxsackievirus B4 [18]): > 80 µg/mL | MIC (Punta Toro virus): > 80 µg/mL | EC50 (Human betaherpesvirus 5 [19]): 63 µg/mL (≈ 195 µM) | EC50 (Human betaherpesvirus 5 [20]): > 100 µg/mL | EC50 (Human alphaherpesvirus 3 [21]): > 100 µg/mL | EC50 (Human alphaherpesvirus 3 [22]): 88 µg/mL (≈ 272 µM) | Activity [23]: inactive | MIC (Human respirovirus 3): > 80 µg/mL | MIC [24]: > 80 µg/mL | MIC (Sindbis virus): > 80 µg/mL | CC50 [25]: > 50 µg/mL

C=CCn1c(COc2ccc(NC(=S)NCC)cc2)n[nH]c1=S
Activity [1]: 4% | IC50 [1]: > 76.5 µg/mL | Activity [2]: 2.5% | IC50 [2]: > 86.2 µg/mL | CC50 [3]: 90 µg/mL (≈ 258 µM) | MCC [4]: 400 µg/mL | MIC [5]: > 80 µg/mL | MIC (Coxsackievirus B4 [6]): > 80 µg/mL | MIC [7]: > 80 µg/mL | MCC [8]: > 400 µg/mL | MCC [9]: > 400 µg/mL | MIC (Human alphaherpesvirus 1 [10]): > 400 µg/mL | MIC (Human alphaherpesvirus 1 [11]): > 400 µg/mL | MIC (Human alphaherpesvirus 2 [12]): > 400 µg/mL | MIC (Human alphaherpesvirus 2 [13]): > 400 µg/mL | MIC [14]: > 400 µg/mL | MIC [15]: > 400 µg/mL | MIC (Human alphaherpesvirus 1 [16]): > 400 µg/mL | MIC (Human alphaherpesvirus 1 [17]): > 400 µg/mL | Activity (Vero): 400 µg/mL | MIC (Coxsackievirus B4 [18]): 80 µg/mL (≈ 229 µM) | MIC (Punta Toro virus): > 80 µg/mL | EC50 (Human betaherpesvirus 5 [19]): > 100 µg/mL | EC50 (Human betaherpesvirus 5 [20]): > 100 µg/mL | EC50 (Human alphaherpesvirus 3 [21]): 64 µg/mL (≈ 183 µM) | EC50 (Human alphaherpesvirus 3 [22]): 64 µg/mL (≈ 183 µM) | Activity [23]: inactive | MIC (Human respirovirus 3): > 80 µg/mL | MIC [24]: > 80 µg/mL | MIC (Sindbis virus): > 80 µg/mL | CC50 [25]: > 50 µg/mL
